Source: ChEMBL document CHEMBL1817655, “Tylosema esculentum extractives and their bioactivity” (Bioorg Med Chem, 2011)
In brackets after ≈: the same amount, converted by molar mass.

Assays:
Format in all cases: functional
[1] = tested on: Staphylococcus aureus; assay: Antimicrobial activity against Staphylococcus aureus ATCC 9144 after 24 hrs using thiazoyl blue by agar overlay bioautography method
How it was run: (§1)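 Agar-overlay TLC bioautography. Stock samples (10 mg/mL) were serially diluted to 5.0, 1.0, 0.05 and 0.001 mg/mL, spotted on silica gel TLC plates and dried. Plates were overlaid with Sabouraud dextrose agar seeded with 24-h cultures and run in duplicate. Incubation was 24 h at 37 °C for S. aureus and E. coli, and 25 °C for B. subtilis, P. aeruginosa and C. albicans. Plates were then sprayed with MTT and incubated a further 4 h. MIQ was the lowest loading giving a white inhibition zone.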

[2] = tested on: Bacillus subtilis; assay: Antimicrobial activity against Bacillus subtilis ATCC 6633 after 24 hrs using thiazoyl blue by agar overlay bioautography method; how it was run: as §1
[3] = tested on: Pseudomonas aeruginosa; assay: Antimicrobial activity against Pseudomonas aeruginosa NCTC 10332 after 24 hrs using thiazoyl blue by agar overlay bioautography method; how it was run: as §1
[4] = tested on: Candida albicans; assay: Antimicrobial activity against Candida albicans ATCC 10231 after 24 hrs using thiazoyl blue by agar overlay bioautography method; how it was run: as §1
[5] = tested on: Escherichia coli; assay: Antimicrobial activity against Escherichia coli ATCC 11229 after 24 hrs using thiazoyl blue by agar overlay bioautography method; how it was run: as §1
[6] = tested on: Radical scavenging activity; assay: Antioxidant activity assessed as DPPH radical scavenging activity after 30 mins by spectrophotometric analysisic analysis
How it was run: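 Methanolic samples (0.005–0.5 mg/mL) were mixed 1:1 by volume with 2% DPPH and incubated in the dark at room temperature. Absorbance at 517 nm was read at 0.5, 1, 3, 6 and 24 h. Percent scavenged = (A_blank − A_sample)/A_blank × 100, with the blank being DPPH without sample. Ascorbic acid served as reference. Run in triplicate.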

[7] = Antioxidant activity assessed as H2O2 scavenging activity at 12.5 to 250 ug/mL after 30 mins by spectrophotometric analysisic analysis
How it was run: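 Hydrogen peroxide (32.7 mM in PBS, pH 7.4; 0.6 mL) was combined with 0.05–1 mL of 1 mg/mL extract or standard (gallic acid, ascorbic acid) and made up to 4 mL with water. A230 was read before and after 30 min. Background correction used buffer without peroxide. Percent scavenged = (A0 − A1)/A0 × 100.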

Row | SMILES | MIC [1] [µg] | MIC [2] [µg] | MIC [3] [µg] | MIC [4] [µg] | MIC [5] [µg] | EC50 [6] [µg/mL] | Activity [7] [%]
1 | CCO[C@@H]1[C@@H](O)[C@H](O)[C@@H](CO)O[C@@H]1O | 50 | 50 | 50 | 50 | 50 |  | 
2 | O=C1O[C@H]([C@@H](O)CO)C(O)=C1O [ASCORBIC ACID] |  |  |  |  |  | 41.08 (≈ 233 µM) | > 50
3 | CCCCCCCCCCCCCCCCCCCCCC(=O)O [BEHENIC ACID] | 50 | 50 | 50 | 50 | 50 |  | 
4 | CC[C@H](CC[C@@H](C)[C@H]1CC[C@H]2[C@@H]3CC=C4C[C@@H](O)CC[C@]4(C)[C@H]3CC[C@]12C)C(C)C [BETA-SITOSTEROL] | 50 | 50 | 50 | 50 | 50 |  | 
5 | O=C(N[C@H](CO)[C@H](O)c1ccc([N+](=O)[O-])cc1)C(Cl)Cl [CHLORAMPHENICOL] | 0.001 | 0.001 | 0.001 | 0.001 | 0.001 |  | 
6 | O=C(O)c1cc(O)c(O)c(O)c1 [GALLIC ACID] | 50 | 50 | 50 | 50 | 50 | 1.85 (≈ 10.9 µM) | > 50
7 | O=C1C=C2C=C[C@@H](O)[C@H](O)[C@H]2O1 [GRIFFONILIDE] | 50 | 50 | 50 | 50 | 50 |  | 
8 | N#C/C=C1/C=C[C@@H](O)[C@H](O)[C@H]1O[C@@H]1O[C@H](CO)[C@@H](O)[C@H](O)[C@H]1O [GRIFFONIN] | 50 | 50 | 50 | 50 | 50 |  | 
9 | CCCCCCCC/C=C\CCCCCCCC(=O)O [OLEIC ACID] | 50 | 50 | 50 | 50 | 50 |  | 
10 | O=C(O)c1ccc(O)c(O)c1 [PROTOCATECHUIC ACID] | 50 | 50 | 50 | 50 | 50 |  | 
11 | OC[C@H]1O[C@@](CO)(O[C@H]2O[C@H](CO)[C@@H](O)[C@H](O)[C@H]2O)[C@@H](O)[C@@H]1O [SUCROSE] | 50 | 50 | 50 | 50 | 50 |  | 
